The values that follow come from ChEMBL document CHEMBL1143701, “O2-acetoxymethyl-protected diazeniumdiolate-based NSAIDs (NONO-NSAIDs): synthesis, nitric oxide release, and biological evaluation studies” (Bioorg Med Chem, 2007).

The subject of test [1] is Rattus norvegicus. In words: Antiinflammatory activity against carrageenan-induced rat paw edema in orally dosed rat after 3 hrs. Type of test: functional. Conditions: po, read-out: ID50 (the source's name).
The subject of test [2] is Rattus norvegicus. The test can be described thus: Gastric damage production in rat assessed as gastric ulcer index at 1.38 mmol/kg, po after 6 hrs. Format: functional, Stomach. The method in brief:
(§1)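 Rats fasted 24 h (water allowed), given single oral dose suspended in 1.7 mL 1% methylcellulose; vehicle controls. Killed 6 h later by CO2; stomachs opened along greater curvature and ulcer lengths scored under magnifier. Ulcer index = total ulcer length (mm) summed over stomachs divided by animals (n = 4); mean ± SEM.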

Test [3] relates to Rattus norvegicus. In words: Gastric damage production in rat assessed as gastric ulcer index at 1.21 mmol/kg, po after 6 hrs. Type of test: functional, Stomach. The method in brief:
as §1

Test [4] in a line: Effect on nitric oxide release in pH 7.4 PBS buffer using sievers […]. Type of test: functional. The method in brief: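 Prodrug in DMSO (46 or 77 mM stock), 10 μL injected into 3 mL deoxygenated phosphate buffer pH 7.4 at 37 °C in sealed cell; NO swept by nitrogen purge to chemiluminescence analyzer calibrated with NO/He standards; mol NO/mol compound from integrated peak area; time to ~50% of theoretical NO read graphically.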

A short description of test [5]: Effect on nitric oxide release in presence of porcine liver esterase per mole using sievers […]. Format: functional. The method in brief: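 Porcine liver esterase (10 μL of suspension in 3.2 M ammonium sulfate) in 3 mL phosphate buffer pH 8.0; 10 μL of 46 or 77 mM DMSO stock injected; NO carried by nitrogen purge to chemiluminescence analyzer, quantified against calibration curve; time to 100% theoretical NO read graphically.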

In test [6] the test system is Rattus norvegicus. The test can be described thus: Gastric damage production in rat assessed as gastric ulcer index at 0.08 mmol/kg, po after 6 hrs. Format: functional, Stomach. The method, boiled down: as §1
Test [7] has as its target T1, Prostaglandin G/H synthase 1 (Ovis aries, UniProt P05979).
T1 sequence (P05979 whole entry): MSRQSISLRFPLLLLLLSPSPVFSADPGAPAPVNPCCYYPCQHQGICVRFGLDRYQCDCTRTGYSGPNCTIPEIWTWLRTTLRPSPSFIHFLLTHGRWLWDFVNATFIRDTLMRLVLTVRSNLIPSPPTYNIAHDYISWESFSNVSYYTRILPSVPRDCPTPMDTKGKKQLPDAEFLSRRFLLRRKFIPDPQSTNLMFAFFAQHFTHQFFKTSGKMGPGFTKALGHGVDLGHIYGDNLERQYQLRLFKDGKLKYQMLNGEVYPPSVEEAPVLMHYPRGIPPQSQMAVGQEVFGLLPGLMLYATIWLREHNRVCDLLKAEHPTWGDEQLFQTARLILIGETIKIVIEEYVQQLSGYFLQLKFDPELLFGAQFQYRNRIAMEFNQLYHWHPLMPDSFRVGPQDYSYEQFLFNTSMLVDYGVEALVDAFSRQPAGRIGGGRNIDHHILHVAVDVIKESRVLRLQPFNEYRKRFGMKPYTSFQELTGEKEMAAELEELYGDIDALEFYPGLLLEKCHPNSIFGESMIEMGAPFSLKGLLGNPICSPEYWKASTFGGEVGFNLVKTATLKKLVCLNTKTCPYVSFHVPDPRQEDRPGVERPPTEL
In words: Inhibition of ovine COX1 by enzyme immuno assay.

pIC50: −log10 of the molar value. A value given as a limit tells only on which side of the number the result lay.

The pIC50 is the negative decadic logarithm of the IC50, by convention in mol/L. A low value points to a large IC50.

Regarding `COc1ccc2c(c1)c(CC(=O)O)c(C)n2C(=O)c1ccc(Cl)cc1` [INDOMETHACIN], the ED50 with Rattus norvegicus [1] is 11.7 µmol/kg.
In the case of `CC(=O)Oc1ccccc1C(=O)O` [ASPIRIN], the Activity in the test with Rattus norvegicus [2] turned out to be 57.4. Also, the ED50 with Rattus norvegicus [1] came to 714 µmol/kg.
With `CC(C)Cc1ccc(C(C)C(=O)O)cc1` (configuration not stated) [IBUPROFEN], the Activity with Rattus norvegicus [3] is 45.8. Moreover, the ED50 in the test with Rattus norvegicus [1] amounted to 327 µmol/kg.
Take `CC(=O)OCO/N=[N+](\[O-])N(C)CCO`: the Activity in test [4] came out at 1 mol/mol; in test [5] it was 2 mol/mol.
For the compound `COc1ccc2c(c1)c(CC(=O)OCCN(C)/[N+]([O-])=N/OCOC(C)=O)c(C)n2C(=O)c1ccc(Cl)cc1`, the Activity in test [4] is 0.9 mol/mol; in the test on Rattus norvegicus [6] it was 1.3; in test [5], 2 mol/mol. Besides, the pIC50 in test [7] was less than 4.00. In addition, the ED50 in the test with Rattus norvegicus [1] was 20.3 µmol/kg.
Turning to `CC(=O)OCO/N=[N+](\[O-])N(C)CCOC(=O)C(C)c1ccc(CC(C)C)cc1` (configuration not stated), the Activity in test [4] was 1.1 mol/mol; in the test with Rattus norvegicus [3] it was 0; in test [5] it was 2 mol/mol. Further, the negative-log IC50 (pIC50) in test [7] is less than 4.00. Besides, the ED50 with Rattus norvegicus [1] turned out to be 175 µmol/kg.
Regarding `CC(=O)OCO/N=[N+](\[O-])N(C)CCOC(=O)c1ccccc1OC(C)=O`, the results for the Activity (in test [4]; in the test with Rattus norvegicus [2]; in test [5]) were 1 mol/mol, 0.84 and 2 mol/mol, respectively. In addition, the negative-log IC50 (pIC50) in test [7] is less than 4.00. Moreover, the ED50 in the test with Rattus norvegicus [1] was found to be 553 µmol/kg.
